Laboratory results as given in PubChem BioAssay.
Calls of active or inactive are those of the source.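 How the source made its calls, unless noted: active means inhibition of the reporter signal at or above 50%; inactive means inhibition below 50%.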

Tests used:
[1] = inhibitors of TNFa-induced NFkB p65 translocation, primary screen, imaging, HUVEC, MLSMR starter and 10KST1 sets (AID 438;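 active means inhibition above 20% together with a positive visual image hit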;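 further: compound added about 3h40 before a 20 min TNFalpha stimulation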;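 on inhibition: signal is the nuclear over cytoplasmic p65 intensity ratio per well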); conditions: HUVEC TNFa-induced p65 nuclear translocation; cell count: measured here: nuclei count (cytotoxicity indicator), at 2.08 µM; inhibition: at 2 µM, stronger effect = higher value, 0% TNFa-plus-vehicle, 100% no-TNFa wells
[2] = reduction of polyQ htt aggregates in cells – imaging, exon1htt(103Q)mCFP cells, high-content imaging, primary screen (AID 483;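 active means visual image review flags a hit and inhibition of aggregation exceeds 20%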;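 further: compound exposure lasted 3 days before fixation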;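 on nuclei count: percent of the per-plate median nuclei count of sample wells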); conditions: exon1htt(103Q)mCFP cell line, aggregate imaging, at 2 µM; inhibition of aggregation: stronger effect = higher value; nuclei count: measured here: cell count, toxicity
[3] = endothelial E-selectin expression blockers – imaging, HUVEC, immunofluorescence, MLSMR starter and 10KST1 sets, primary screen (AID 487;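 active means visually confirmed hit in the image check and inhibition above 20%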;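 on inhibition: signal is fraction of cell area covered by stained E-selectin grains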;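 on nuclei count: 100% = median nuclei count of all wells on the same plate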); conditions: HUVEC TNFalpha-induced E-selectin immunofluorescence imaging, at 2 µM; inhibition: stronger effect = higher value; nuclei count: measured here: cell number, toxicity
[4] = target: Voltage-gated potassium channel subunit beta-2 (Rattus norvegicus) (UniProt P62483); experiment: inhibitors of rat Kvbeta2 reductase activity – biochemical, NADPH fluorescence, primary screen (AID 622;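 active means fluorescence slope higher than the sample average by over 3 SD, cut at about -0.22 in these data, passing the limit was not always enough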;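 further: slope of raw intensity against log time taken from 70 to 1610 s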); conditions: recombinant KvBeta, 4-cyanobenzaldehyde reduction, at 10 µM, stronger effect = higher value
[5] = target: Voltage-gated potassium channel subunit beta-2 (Rattus norvegicus) (UniProt P62483); experiment: enhancers of rat Kvbeta2 NADPH turnover – biochemical, NADPH fluorescence, primary screen (AID 623;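 active means NADPH fluorescence slope more negative than the mean of all samples by about 3 SD, 99.7% confidence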;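 further: fluorescence intensity change per second fitted from 20 to 320 s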); conditions: Recombinant KvBeta, NADPH fluorescence decrease slope, 10 min; at 10 µM; stronger effect = lower value
[6] = target: Muscarinic acetylcholine receptor M4 (Homo sapiens) (UniProt P08173); experiment: M4-linked GIRK flux change, two-sided – cell-based, HEK293 M4/GIRK, thallium flux, BTC-AM, M4 allosteric agonist project, primary screen (AID 625;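 active means fluorescence slope after compound addition differing from the mean of all tested samples at 99.7% confidence, mostly higher but some lower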;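 further: thallium influx through GIRK channels coupled to M4 in HEK293 cells with BTC-AM dye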); conditions: at 10 µM, actives lie on both sides
In short: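 System: HEK293 cells with M4 receptor and GIRK channels | Incubation: Cells overnight at 37 °C, BTC-AM loading 1 h, reads 2 min total | Technique: Kinetic BTC-AM fluorescence sampled at 1 Hz, 10 s pre-addition baseline | Measure: Post-addition slope, 15–24 s, of baseline-normalized fluorescence | Control set: Carbachol positive, DMSO negative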

[7] = blockers of RIG-like receptor reporter activation – cell-based, Sendai virus stimulus, luciferase, 10K MLSCN set, TLR/RLR signaling modifier project, primary screen (AID 602276;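 active means inhibition at or above 50% at 10 µM; inactive means inhibition below 50%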;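 further: firefly luciferase from ISG56 promoter only with Renilla not read in this screen; 0% = Sendai virus plus DMSO and 100% = medium plus DMSO without virus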); conditions: HEK293 RL24 IRF3 luciferase reporter, at 10 µM, stronger effect = higher value
[8] = TLR3 IRF3 reporter activation blockers – cell-based, poly I:C stimulus, luciferase, 10K MLSCN set, primary screen (AID 602277); conditions: HEK293-TLR3 RL24 IRF3 luciferase reporter, at 10 µM, stronger effect = higher value

Muscarinic acetylcholine receptor M4 (Homo sapiens), sequence (P08173 whole entry, looked up): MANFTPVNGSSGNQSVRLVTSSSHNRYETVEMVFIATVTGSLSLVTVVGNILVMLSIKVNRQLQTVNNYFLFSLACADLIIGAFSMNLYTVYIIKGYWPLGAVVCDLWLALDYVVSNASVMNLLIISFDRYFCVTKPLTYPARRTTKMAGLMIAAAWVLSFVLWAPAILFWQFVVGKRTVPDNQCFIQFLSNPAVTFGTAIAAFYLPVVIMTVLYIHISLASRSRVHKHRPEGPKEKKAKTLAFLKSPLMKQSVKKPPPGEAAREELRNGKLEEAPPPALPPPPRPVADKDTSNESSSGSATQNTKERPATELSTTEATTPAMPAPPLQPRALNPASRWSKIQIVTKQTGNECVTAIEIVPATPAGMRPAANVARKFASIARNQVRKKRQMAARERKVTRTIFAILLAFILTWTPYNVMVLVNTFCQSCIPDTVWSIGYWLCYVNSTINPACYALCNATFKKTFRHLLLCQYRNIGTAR
Voltage-gated potassium channel subunit beta-2 (Rattus norvegicus), sequence (P62483 whole entry, looked up): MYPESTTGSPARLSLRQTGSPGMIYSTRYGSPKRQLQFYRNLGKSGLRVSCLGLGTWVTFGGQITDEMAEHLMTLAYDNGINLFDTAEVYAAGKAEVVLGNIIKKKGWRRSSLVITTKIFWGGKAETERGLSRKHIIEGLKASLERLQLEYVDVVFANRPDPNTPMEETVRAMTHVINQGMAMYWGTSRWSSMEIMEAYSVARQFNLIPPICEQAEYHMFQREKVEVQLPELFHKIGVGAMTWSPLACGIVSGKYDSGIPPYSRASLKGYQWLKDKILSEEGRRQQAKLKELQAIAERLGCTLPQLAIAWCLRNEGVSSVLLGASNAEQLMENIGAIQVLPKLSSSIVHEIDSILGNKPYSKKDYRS

| Structure (SMILES) | cell count [1] | inhibition [1] | inhibition of aggregation [2] | nuclei count [2] | inhibition [3] | nuclei count [3] | fluorescence slope [4] | NADPH fluorescence slope [5] | fluorescence slope [6] | inhibition [7] | inhibition [8] |
| --- | --- | --- | --- | --- | --- | --- | --- | --- | --- | --- | --- |
| O=C(CCCn1ncn2c(cc3occc32)c1=O)N1CCc2ccccc2C1 | 363 | -0.7% (inactive) | 4.2% (inactive) | 93.3% | -81.7% (inactive) | 101% | -0.484 (inactive) | -0.00018 (inactive) | 0.00605 (inactive) | 8.38% (inactive) | 8.89% (inactive) |
| COc1ccc(NC(=O)CSc2nnc(-c3ccncc3)n2CC2CCCO2)c(OC)c1 (centres undefined) | 587 | -6.1% (inactive) | 18.1% (inactive) | 87.6% | -89.2% (inactive) | 119% | -0.575 (inactive) | -1.2e-05 (inactive) | 0.00641 (inactive) | 7.58% (inactive) | 28% (inactive) |
| COCCNc1nc(C(C)(C)C)nc2c1nnn2Cc1ccccc1Cl | 419 | 15.8% (inactive) | 1% (inactive) | 106% | 14.6% (inactive) | 111% | -0.462 (inactive) | -1.9e-06 (inactive) | 0.00616 (inactive) | -0.805% (inactive) | 56% (active) |
| O=S1(=O)Nc2c(ccc3cccnc23)-c2ccccc21 | 318 | 77.8% (active) | -31.5% (inactive) | 50.8% | 47.4% (inactive) | 94.2% | -0.465 (inactive) | -0.000334 (inactive) | 0.00395 (inactive) | -4.82% (inactive) | -17.5% (inactive) |
| COC(=O)C1=C(C)OC(N)=C(C#N)C1c1ccccc1 (centres undefined) | 428 | 1.7% (inactive) | 5.6% (inactive) | 114% | -73.1% (inactive) | 116% | -0.568 (inactive) | -6.5e-06 (inactive) | 0.0048 (inactive) | 11.5% (inactive) | 16.7% (inactive) |
| COC(=O)c1c(C)oc2ccc(NS(=O)(=O)c3cccs3)cc12 | 435 | 3.4% (inactive) | 1.4% (inactive) | 99.1% | -85.7% (inactive) | 114% | -0.534 (inactive) | -8.8e-05 (inactive) | 0.0032 (inactive) | 20.8% (inactive) | 10.9% (inactive) |
| COc1ccc(CN2C(=O)c3ccccc3C2C(=O)NC2CCCC2)c(OC)c1 (centres undefined) | 671 | -4.8% (inactive) | 8.3% (inactive) | 87.1% | -53.3% (inactive) | 112% | -0.443 (inactive) | -4.9e-05 (inactive) | 0.00535 (inactive) | 14.9% (inactive) | 9.49% (inactive) |
| CCc1cc2c(=O)c(-c3ccc4c(c3)OCCO4)coc2cc1OC(=O)c1ccco1 | 637 | -5.2% (inactive) | 4.7% (inactive) | 92.8% | -184% (inactive) | 105% | -0.554 (inactive) | -4.2e-05 (inactive) | 0.00495 (inactive) | -45.7% (inactive) | -122% (inactive) |
| CC(=O)c1c(C)[nH]c(C(=O)NC2=NCCS2)c1C | 459 | -9.6% (inactive) | 15.8% (inactive) | 61.1% | 23.6% (inactive) | 95.2% | -0.571 (inactive) | -1.9e-05 (inactive) | 0.00678 (inactive) | -2.52% (inactive) | -11.8% (inactive) |
| CCOC(=O)c1ccc(NC(=O)CSc2ncccn2)cc1 | 366 | 10.7% (inactive) | -25% (inactive) | 101% | -62.8% (inactive) | 100% | -0.532 (inactive) | -0.000128 (inactive) | 0.0039 (inactive) | -20.7% (inactive) | -63.9% (inactive) |
| Cn1c(Cc2csc(N)n2)nnc1SCC(=O)NCc1ccccc1 | 447 | 7.3% (inactive) | 9.5% (inactive) | 95.3% | -12.6% (inactive) | 118% | -0.58 (inactive) | -9.4e-06 (inactive) | 0.00622 (inactive) | -2.1% (inactive) | 13.3% (inactive) |
| Cn1c(=O)c2ccccc2n(Cc2ccccc2F)c1=O | 254 | -8.1% (inactive) | 8.7% (inactive) | 74.6% | -51.8% (inactive) | 73.9% | -0.451 (inactive) | -7.1e-05 (inactive) | 0.00416 (inactive) | 1.3% (inactive) | 65.6% (active) |
| CCS(=O)(=O)N1CCC(C(=O)N2CCOCC2)CC1 | 647 | -7.3% (inactive) | -7% (inactive) | 95.7% | 27.5% (inactive) | 94.4% | -0.574 (inactive) | -2.5e-05 (inactive) | 0.00531 (inactive) | 12.1% (inactive) | 15.7% (inactive) |
| O=C1c2ccccc2C(=O)N1Cc1nc2ccccc2c(=O)n1CCN1CCOCC1 | 383 | -10.3% (inactive) | -11.3% (inactive) | 85.7% | -48.6% (inactive) | 160% | -0.521 (inactive) | 1.6e-05 (inactive) | 0.0047 (inactive) | 14.9% (inactive) | 12.8% (inactive) |
